Test results as given in ChEMBL document CHEMBL1145896, “5-Substituted-2,4-diamino-6-[2-(phosphonomethoxy)ethoxy]pyrimidines-acyclic nucleoside phosphonate analogues with antiviral activity” (J Med Chem, 2003).

Experiments:
[1] = Antiviral activity against KOS strain of HSV-1 in E6SM cells.; type: functional, cell-based, herpes simplex virus
How it was run: (§1)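 Inhibition of virus-induced cytopathicity. HSV-1 and HSV-2 were tested in E6SM cells; VZV and CMV in HEL cells. Confluent monolayers were inoculated with 100 CCID50 of virus. After 1–2 h adsorption, residual virus was removed and compound was added at serial concentrations (400, 200, 100, ... μg/mL). Cytopathicity was scored once untreated infected controls reached complete CPE.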

[2] = system: Human immunodeficiency virus 2; experiment: Antiviral activity against HIV-2 (ROD) in CEM (human leukemia) cells.; type: functional, organism-based; details: ccrf-cem
How it was run: (§2)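 Human CEM cells (~3 × 10^5 cells/mL) were infected with 100 CCID50 per mL of HIV-1 (IIIB) or HIV-2 (ROD) and seeded into wells containing compound dilutions. After 4 days at 37 °C, syncytium (giant cell) formation was examined microscopically.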

[3] = system: Cytomegalovirus; experiment: Antiviral activity against AD169 strain of cytomegalovirus (CMV) in HEL ([…]) cells.; type: functional, organism-based; how it was run: as §1
[4] = Antiviral activity against G strain of HSV-2 in E6SM cells.; type: functional, cell-based, herpes simplex virus; how it was run: as §1
[5] = system: CCRF-CEM; experiment: Cytotoxicity against CEM (human lymphoblastic leukemia) cells in vitro.; type: functional
[6] = system: Moloney murine sarcoma virus; experiment: Antiviral activity against murine sarcoma virus; type: functional, organism-based
How it was run: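 Murine C3H/3T3 embryo fibroblasts were seeded at 5 × 10^5 cells/mL. After 24 h, cells were infected with 80 focus-forming units of MSV (from mouse tumours) for 90–120 min at 37 °C. Medium was then replaced by fresh medium containing varied compound concentrations, and MSV-induced transformation was the read-out.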

[7] = system: Human immunodeficiency virus 1; experiment: Antiviral activity against HIV-1 (IIIB) in CEM (human leukemia) cells.; type: functional, organism-based; details: ccrf-cem; how it was run: as §2
[8] = Antiviral activity against vaccinia virus in HEL ([…]) cells.; type: functional, cell-based
[9] = system: Human alphaherpesvirus 3; experiment: Antiviral activity against 07/1 strain of VZV in HEL ([…]) cells.; type: functional, organism-based; how it was run: as §1
[10] = system: Cytomegalovirus; experiment: Antiviral activity against Davis strain of cytomegalovirus (CMV) in HEL ([…]) cells.; type: functional, organism-based; how it was run: as §1
[11] = system: Human alphaherpesvirus 3; experiment: Antiviral activity against OKA strain of VZV in HEL ([…]) cells.; type: functional, organism-based; set-up: unit not given here; how it was run: as §1

| Structure (SMILES) | EC50 [1] | EC50 [2] | EC50 [3] | EC50 [4] | CC50 [5] | EC50 [6] | EC50 [7] | EC50 [8] | EC50 [9] | EC50 [10] | EC50 [11] |
| --- | --- | --- | --- | --- | --- | --- | --- | --- | --- | --- | --- |
| Cc1c(N)nc(N)n(CCOCP(=O)(O)O)c1=O | > 1.2 uM ml-1 | > 0.3 uM ml-1 | > 0.15 uM ml-1 | > 1.2 uM ml-1 | > 300 µM | > 1.12 uM ml-1 | > 0.3 uM ml-1 | > 1.2 uM ml-1 | > 0.15 uM ml-1 |  |  |
| Nc1ncnc2c1ncn2CCOCP(=O)(O)O [ADEFOVIR] | 0.024 uM ml-1 | 0.0066 uM ml-1 | 0.1 uM ml-1 | 0.024 uM ml-1 | 56 µM | 0.0022 uM ml-1 | 0.0033 uM ml-1 | > 0.17 uM ml-1 |  | 0.27 uM ml-1 |  |
| Nc1nc(N)n(CCOCP(=O)(O)O)c(=O)c1CC(=O)O | > 1.2 uM ml-1 | > 0.3 uM ml-1 | > 0.15 uM ml-1 | > 1.2 uM ml-1 | > 300 µM | 0.082 uM ml-1 | > 0.3 uM ml-1 | > 1.2 uM ml-1 | > 0.15 uM ml-1 | > 0.15 uM ml-1 | > 0.15 |
| Nc1nc(N)c(Br)c(OCCOCP(=O)(O)O)n1 | 0.7 uM ml-1 | 0.0095 uM ml-1 | > 0.15 uM ml-1 | 0.7 uM ml-1 | > 300 µM | 0.007 uM ml-1 | 0.0073 uM ml-1 | 0.7 uM ml-1 | > 0.15 uM ml-1 |  |  |
| Nc1nc(N)n(CCOCP(=O)(O)O)c(=O)c1Cc1ccccc1 | > 1.2 uM ml-1 | > 0.3 uM ml-1 | > 0.15 uM ml-1 | > 1.2 uM ml-1 | > 300 µM | > 1.12 uM ml-1 | > 0.3 uM ml-1 | > 1.2 uM ml-1 | > 0.15 uM ml-1 | > 0.15 uM ml-1 | > 0.15 |
| Cc1c(N)nc(N)nc1OCCOCP(=O)(O)O | > 1.2 uM ml-1 | 0.00031 uM ml-1 | > 0.15 uM ml-1 | > 1.2 uM ml-1 | 15 µM | 0.00022 uM ml-1 | 0.00043 uM ml-1 | > 1.2 uM ml-1 | 0.042 uM ml-1 | > 0.15 uM ml-1 | 0.018 |
| CCOC(=O)Cc1c(N)nc(N)n(CCOCP(=O)(O)O)c1=O | > 1.2 uM ml-1 | 0.11 uM ml-1 | > 0.15 uM ml-1 | > 1.2 uM ml-1 | > 300 µM | 0.011 uM ml-1 | > 0.3 uM ml-1 | > 1.2 uM ml-1 | > 0.15 uM ml-1 | > 0.15 uM ml-1 | > 0.15 |
| Nc1nc(N)c(Cl)c(OCCOCP(=O)(O)O)n1 | > 1.2 uM ml-1 | 0.0044 uM ml-1 | > 0.12 uM ml-1 | > 1.2 uM ml-1 | 300 µM | 0.0028 uM ml-1 | 0.0031 uM ml-1 | > 1.2 uM ml-1 |  | > 0.6 uM ml-1 |  |
| Nc1cc(OCCOCP(=O)(O)O)nc(N)n1 | 0.025 uM ml-1 | 0.0016 uM ml-1 | > 0.19 uM ml-1 | 0.033 uM ml-1 | 42 µM | 0.00015 uM ml-1 | 0.003 uM ml-1 | 0.18 uM ml-1 | 0.0095 uM ml-1 | > 0.19 uM ml-1 | 0.0045 |
| C=CCc1c(N)nc(N)nc1OCCOCP(=O)(O)O | > 1.2 uM ml-1 | > 0.3 uM ml-1 | > 0.15 uM ml-1 | 0.79 uM ml-1 | > 300 µM | > 1.12 uM ml-1 | > 0.3 uM ml-1 | > 1.2 uM ml-1 | > 0.15 uM ml-1 | > 0.15 uM ml-1 | > 0.15 |
| Nc1cc(OC[C@H](CO)OCP(=O)(O)O)nc(N)n1 | 0.0048 uM ml-1 | 0.014 uM ml-1 | 0.13 uM ml-1 | 0.017 uM ml-1 | 23 µM | > 0.0027 uM ml-1 | > 0.014 uM ml-1 | 0.0065 uM ml-1 | 0.00024 uM ml-1 | 0.12 uM ml-1 | 0.00017 |
